Measured values taken from ChEMBL document CHEMBL2346570, “Small-molecule inhibitors of cytokine-mediated STAT1 signal transduction in β-cells with improved aqueous solubility” (J Med Chem, 2013).
Values after ≈ are worked out from the molar mass of the structure shown. Active and inactive are the calls of the source. The rule behind the calls is not given here.

How the values were obtained:
[1] = Thermodynamic solubility in PBS at pH 7.4 after 24 hrs by UPLC-MS analysis; type: physicochemical; conditions: for solubility thermodynamic at 24 h: PBS, pH 7.4, read-out: Therm_solubility
Summary of the method: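 Thermodynamic solubility assay in phosphate buffered saline, pH 7.4.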

[2] = Cytoprotective activity in rat INS-1E cells assessed as suppression of cytokine-induced caspase-3/7 activation after 48 hrs by luminescence assay; type: functional, cell-based
Summary of the method: (§1)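 INS-1E β-cells exposed to a cytokine mixture (IFN-γ at 500 ng/mL; IL-1β and TNF-α lowered 20- and 10-fold from standard levels) with compound for 48 h; caspase-3/7 activation read as apoptosis. IC50 from dose-response in three replicates; maximum activity expressed as % rescue from cytokine-induced caspase-3/7 activation.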

INS-1E [3] = experiment: Effect on total STAT1 level in rat INS-1E cells at 10 uM after 30 mins by Western blotting analysis; type: functional, cell-based
[4] = Cytoprotective activity in rat INS-1E cells assessed as suppression of cytokine-induced caspase-3/7 activation after 48 hrs by luminescence assay relative to control; type: functional; summary of the method: as §1
INS-1E [5] = experiment: Inhibition of JAK1/JAK2 in rat INS-1E cells assessed as inhibition of IFNgamma-induced STAT1 phosphorylation at Tyr701 and Ser727 at 10 uM after 30 mins by Western blotting analysis; type: cell-based
Summary of the method: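 INS-1E β-cells treated with IFN-γ with or without compound for 30 min; STAT1 phosphorylation at Tyr701 and Ser727 assessed by Western blotting.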

INS-1E [6] = experiment: Inhibition of IFNgamma-induced JAK1/JAK2 signaling in rat INS-1E cells assessed as STAT1 nuclear translocation at 10 uM after 30 mins by immunofluorescence assay; type: cell-based
Summary of the method: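 IFN-γ-stimulated INS-1E β-cells, with or without compound, for 30 min; cells fixed and STAT1 subcellular (cytoplasm vs nucleus) localization monitored by immunofluorescence imaging.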

| Structure (SMILES) | solubility thermodynamic at 24 h [1] | IC50 [2] | inhibition (INS-1E [3]) | %max [4] | inhibition (INS-1E [5]) | inhibition (INS-1E [6]) | Therm_solubility ([1]; buffer, pH 7.4, 24 h) |
| --- | --- | --- | --- | --- | --- | --- | --- |
| C[C@@H]1CN([C@@H](C)CO)C(=O)c2cccc(NC(=O)Nc3cccc4ccncc34)c2O[C@H]1CN(C)S(=O)(=O)c1ccc2c(c1)OCCO2 | 101 µM (≈ 68.5 µg/mL) | – | – | – | – | – | – |
| C[C@@H]1CN([C@@H](C)CO)C(=O)c2cccc(NC(=O)Nc3ccnc4ccccc34)c2O[C@H]1CN(C)S(=O)(=O)c1ccc2c(c1)OCCO2 | 30.3 µM (≈ 20.5 µg/mL) | > 20 µM | – | – | – | – | – |
| C[C@@H]1CN([C@@H](C)CO)C(=O)c2cccc(NC(=O)Nc3cccc4cccnc34)c2O[C@H]1CN(C)S(=O)(=O)c1ccc2c(c1)OCCO2 | 1.8 µM (≈ 1.22 µg/mL) | 3.26 µM | inactive | 69% | Active | Active | – |
| C[C@@H]1CN([C@@H](C)CO)C(=O)c2cccc(NC(=O)Nc3cccc4ccccc34)c2O[C@H]1CN(C)S(=O)(=O)c1ccc2c(c1)OCCO2 | – | 1.66 µM | inactive | 71% | Active | Active | 0.1 µM |
| C[C@@H]1CN([C@@H](C)CO)C(=O)c2cccc(NC(=O)N(C)c3cccc4ccccc34)c2O[C@H]1CN(C)S(=O)(=O)c1ccc2c(c1)OCCO2 | 11.2 µM (≈ 7.71 µg/mL) | 4.74 µM | – | 15% | – | – | – |
| C[C@@H]1CN([C@@H](C)CO)C(=O)c2cccc(NC(=O)Nc3nccc4ccccc34)c2O[C@H]1CN(C)S(=O)(=O)c1ccc2c(c1)OCCO2 | 0.7 µM (≈ 0.473 µg/mL) | 1.05 µM | – | 21% | – | – | – |
| C[C@@H]1CN([C@@H](C)CO)C(=O)c2cccc(NC(=O)NCc3cccc4ccccc34)c2O[C@H]1CN(C)S(=O)(=O)c1ccc2c(c1)OCCO2 | 0.1 µM (≈ 0.0689 µg/mL) | > 20 µM | inactive | – | inactive | inactive | – |
| C[C@@H]1CN([C@@H](C)CO)C(=O)c2cccc(NC(=O)Nc3cccc4cnccc34)c2O[C@H]1CN(C)S(=O)(=O)c1ccc2c(c1)OCCO2 | 60.5 µM (≈ 40.9 µg/mL) | 4.65 µM | – | 59% | – | – | – |
| C[C@@H]1CN([C@@H](C)CO)C(=O)c2cccc(NC(=O)Nc3cncc4ccccc34)c2O[C@H]1CN(C)S(=O)(=O)c1ccc2c(c1)OCCO2 | 84.9 µM (≈ 57.4 µg/mL) | 4.1 µM | – | 31% | – | – | – |
| C[C@@H]1CN([C@@H](C)CO)C(=O)c2cccc(NC(=O)Nc3cccc4ncccc34)c2O[C@H]1CN(C)S(=O)(=O)c1ccc2c(c1)OCCO2 | 138 µM (≈ 93.6 µg/mL) | 1.62 µM | – | 41% | – | – | – |
